Assay outcomes deposited in PubChem BioAssay by The Scripps Research Institute Molecular Screening Center.
NPY-Y1 PAM-ag – potentiates or activates human NPY-Y1 receptor; NPY-Y1 expressing cells, potentiator/agonist activation; 0.37% of 220,000 active; activation, % at 3.6 µM; P25929; in the data active means activation above about 33%, passing the limit was not always enough;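 further: cells stimulated with NPY at EC10 then isoproterenol at EC100; 0% = low agonist plus stimulus and 100% = saturating agonist plus stimulus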
Target sequence (P25929 whole entry, looked up): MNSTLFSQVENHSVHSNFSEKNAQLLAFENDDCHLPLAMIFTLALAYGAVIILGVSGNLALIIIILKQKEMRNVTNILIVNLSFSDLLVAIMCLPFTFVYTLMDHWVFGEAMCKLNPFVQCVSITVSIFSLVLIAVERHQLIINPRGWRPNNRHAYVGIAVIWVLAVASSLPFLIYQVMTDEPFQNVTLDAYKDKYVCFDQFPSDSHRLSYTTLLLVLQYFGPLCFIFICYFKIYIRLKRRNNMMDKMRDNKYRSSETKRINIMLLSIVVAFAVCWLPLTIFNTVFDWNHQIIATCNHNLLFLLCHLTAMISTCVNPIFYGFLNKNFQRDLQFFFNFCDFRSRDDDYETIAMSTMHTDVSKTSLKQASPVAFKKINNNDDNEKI
NPY2 pot ag – potentiates or activates human NPY-Y2 receptor. P49146. AID 1359. cells expressing NPY-Y2, potentiator/agonist read-out. 0.45% of 220,000 active. activation, % at 3.6 µM; in the data active means activation above about 27%;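 further: cells stimulated with NPY near EC25 plus isoproterenol at EC100; 0% = vehicle plus submaximal agonist and 100% = vehicle plus saturating agonist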
NPY Y2 blocker – NPY-Y2 (human) receptor antagonism; 0.99% of 140,000 active; inhibition, % at 2.7 µM; AID 793; NPY-Y2 expressing cells, antagonist mode; in the data active means inhibition above about 17%;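 further: 0% = vehicle with agonist challenge and 100% = reference antagonist with challenge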
NPY Y1 blocker – NPY-Y1 (human) receptor antagonism; P25929; HEK293-CNG Y1 cells, membrane potential fluorescence; NPY at EC95, then isoproterenol; inhibition, % at 3.6 µM; 1% of 200,000 active; AID 1040;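 active means inhibition above the campaign mean inhibition of all tested compounds plus 3 SD, cut at about 20% in these data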;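 further: 0% = DMSO wells given NPY plus isoproterenol and 100% = isoproterenol alone without NPY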
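Material: HEK293 Y1/CNG channel cell line | Also added: NPY (25 nM), isoproterenol (1 µM), Ro 20-1724 (25 µM) | Compound: One concentration, 3.6 µM, in 0.4% DMSO | Schedule: 3 h dye uptake, 1 h room-temperature compound, 45 min post-isoproterenol | Signal: Membrane-potential fluorescent dye readout | Read-out: % inhibition of NPY effect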
Numbers without * were called inactive; / = not tested or not shown. An excerpt weighted towards active compounds, which were near 1.8% of everything screened.

SMILES | NPY-Y1 PAM-ag | NPY2 pot ag | NPY Y2 blocker | NPY Y1 blocker
Cc1ccc(-c2[nH]nc(N)c2N=Nc2cccc(Cl)c2C)cc1 | 46.2* | 17.1 | -2.6 | -1.3
C=C(C)CN(CC)CCC(=O)Nc1ccc(OC)cc1OC | -18.6 | 1.0 | 3.0 | 4.1
CCOC(=O)c1cnc2ccc(OC)cc2c1NCc1ccccc1 | -74.5 | -51.3 | 19.3* | 26.6*
COc1ccc(/C=N/Nc2snc(SC)c2C#N)cc1OC | 23.6 | 8.3 | -1.6 | -2.6
COc1cccc2c1C(=O)C=C(C)C2=O | 51.5* | 34.5* | -0.2 | 4.8
Cc1ccc(S(=O)(=O)Nc2ccc(Br)cc2/C=N/n2cnnc2)cc1 | 49.4* | 47.2* | 1.1 | -18.0
O=C(/C=C/c1ccc(Cl)cc1)NC(=S)NN1CCCCC1c1cccnc1 (stereo unspecified) | -33.6 | -5.7 | 39.9* | 1.9
CCCCC[C@H](O)/C=C/[C@@H]1[C@@H](C/C=C\CCCC(=O)OC)[C@@H](O)C[C@H]1O | -65.3 | -23.1 | 20.1* | 63.1*
CNC(=S)N(CCc1c(C)[nH]c2ccc(C)cc12)Cc1cccs1 | 42.6* | 30.7* | / | -8.9
CCOC(=O)c1c(C)oc2cc(Cl)c(O)c(CN(C)C)c12 | -28.6 | -19.5 | / | /
CCOC(=O)CNC(c1ccccc1)c1cc(Br)ccc1NC(=O)OCC (stereo unspecified) | -24.2 | -23.0 | 8.4 | 19.1
CCOc1ccccc1CN(Cc1ccco1)S(=O)(=O)c1ccc(-n2cnnn2)c(OC)c1 | -11.2 | -21.1 | 17.6* | 38.0*
O=C(CN1c2ccccc2Sc2ccccc21)NNC(=S)Nc1ccc(Cl)cc1 | 36.2 | 32.2 | / | /
CC(C)OCC(O)CCc1n[nH]c(=S)n1-c1ccccc1 (stereo unspecified) | 18.9 | -6.0 | -0.7 | -0.6
CCOc1ncccc1C(=O)OCC(=O)c1ccccc1 | 5.5 | 13.0 | / | 1.7
COC(=O)c1cc2c(C)nn(-c3ccccc3)c2s1 | -38.6 | -6.2 | 2.6 | 0.8
CC(C)[C@H](Nc1ccc(C(F)(F)F)cc1[N+](=O)[O-])C(=O)O | -15.6 | -11.8 | / | /
O=C(COc1ccc(/C=N/NS(=O)(=O)c2ccccc2)cc1)Nc1cccc(Cl)c1 | 25.3 | 8.0 | 17.5* | 42.9*
COc1ccccc1OCC(O)Cn1c(=N)n(Cc2ccccc2)c2ccccc21 (stereo unspecified) | -55.4 | -26.4 | 39.0* | 27.4*
Cc1cc(Nc2ccccc2)nc(NCc2ccccc2)n1 | -23.7 | -17.1 | 16.5 | 5.1
CN(C(=O)c1ccccn1)C1(C(=O)NC2CCCCC2)CCCCC1 | 8.6 | -2.6 | 7.5 | 7.4
O=C(OCc1nnc(-c2ccccc2)o1)c1ccc2c(c1)OCCO2 | -27.7 | -39.9 | 19.8* | 10.6
COc1ccc(Cn2c(SCc3ccc(C)cc3)nc3cc(OC)c(OC)cc3c2=N)cc1Cl | -15.5 | -3.4 | 24.5* | 34.3*
CCCCn1c(SCC(=O)Nc2nnc(C(C)C)s2)nc2c1c(=O)n(C)c(=O)n2C | -2.7 | 6.8 | -1.3 | 0.2
Cc1ccc(C(C)C)c(OCC(O)CN2CC(C)OC(C)C2)c1 (stereo unspecified) | 93.4* | 91.8* | 4.1 | -9.6
SMILES | NPY-Y1 PAM-ag | NPY2 pot ag | NPY Y2 blocker | NPY Y1 blocker
Cn1cc(C(=O)N/N=C/C2=C(N3CCOCC3)C(=C\c3ccccc3)/CC2)ccc1=O | 6.1 | -5.4 | 0.3 | -1.9
Cc1cc(NS(=O)(=O)c2ccc(NC(=O)C(CC(C)C)N3C(=O)c4ccccc4C3=O)cc2)nc(C)n1 (stereo unspecified) | -22.4 | -6.2 | -1.1 | 4.1
COc1cccc(C(=O)NCc2cn3ccsc3n2)c1 | 72.0* | 98.2* | -0.7 | -9.6
COc1ccccc1NC(=O)/C=C/c1ccc2c(c1)OCO2 | -9.4 | -25.5 | / | 15.4
CCOc1ccccc1CN1CCN(Cc2[nH]c3ccccc3c2C)CC1CCO (stereo unspecified) | -26.3 | -13.0 | / | 21.0*
CCOCC(=O)N(CC)Cc1ccccc1 | -4.8 | 4.9 | / | 1.9
CCc1ccc(-c2nc(CSCC(=O)NCc3ccco3)c(C)o2)cc1 | -2.7 | -7.7 | / | 21.1*
O=C(CSc1nc(C2CC2)nc2sc3c(c12)CCCC3)NCc1ccco1 | -5.7 | 5.2 | 10.6 | 2.0
Cn1c(C(=O)NCc2ccccn2)cc2c(=O)n(C)c3ccccc3c21 | 37.0* | 42.2* | -7.0 | -11.8
O=C(Nc1ccc(Cl)cc1C(=O)NCC1CCCO1)c1ccco1 (stereo unspecified) | 1.4 | -0.1 | -0.1 | 1.8
CN(C)c1nccc(N(Cc2ccccc2)Cc2ccccc2)c1C#N | -92.7 | -37.0 | 21.7* | 65.7*
Clc1ccc(CN2C3=NCCCN3c3ccccc32)cc1Cl | -21.5 | -18.5 | / | 21.2*
O=C1OC(c2ccccc2)/C(=C(/O)c2ccccc2)C1=O (stereo unspecified) | 102.6* | 62.4* | 4.8 | 0.0
O=C(c1c[nH]c2ccc(F)cc2c1=O)N1CCCCCC1 | -7.3 | 4.7 | -1.1 | 2.0
C/C(N)=C(/C#N)C(=O)CSc1nnc(Nc2c(C)cccc2C)s1 | 13.7 | 8.8 | 3.9 | -0.7
c1cn2c(Nc3ccc4c(c3)OCCO4)c(-c3ccc(N4CCOCC4)cc3)nc2cn1 | 18.0 | -19.4 | / | /
O=C(c1cnccn1)N(Cc1cccs1)C1(C(=O)NC2CCCC2)CCCCC1 | -27.0 | -15.3 | 25.8* | 42.4*
CCOC(=O)N1CCN(CC(O)COc2ccccc2C(C)CC)CC1 (stereo unspecified) | -9.1 | 3.2 | 1.6 | 0.5
C=CCn1c(SCc2c(C)noc2C)nc2sc(C)c(C)c2c1=O | -14.7 | -26.5 | 17.5* | 21.1*
C=CCOc1cccc(C(=O)NC(c2ccccc2)C(C)C)c1 (stereo unspecified) | 0.5 | 0.4 | / | 9.4
Cc1ccc2nc(N3C(=O)C(O)=C(C(=O)c4ccco4)C3c3cccs3)sc2c1 (stereo unspecified) | -31.9 | -19.9 | 19.0* | 36.8*
CCOC(=O)N1CCN(CC(O)COc2ccccc2C(C)C)CC1 (stereo unspecified) | 79.0* | 58.8* | 1.8 | -10.4
Cc1cc2ncn(C(=O)c3ccc4c(c3)OCO4)c2cc1C | -11.3 | -9.9 | 3.0 | -7.5
O=S(=O)(NCc1cc(-c2ccccc2)no1)c1ccc(Cl)cc1 | -48.9 | -21.1 | 4.1 | 6.8
CNc1ccc(C(O)(C(F)(F)F)C(F)(F)F)cc1C(O)(C(F)(F)F)C(F)(F)F | 46.1* | 58.0* | 0.4 | -9.8
COc1ccc(OC)c(-n2c(-c3cc(-c4ccccc4)n[nH]3)n[nH]c2=S)c1 | -15.6 | -9.6 | 1.5 | 8.8
COc1ccc(N(C)S(=O)(=O)c2cccc(C(=O)NC3CCCC3)c2)cc1 | -3.9 | -27.4 | / | 19.6
CCN(CC)CCCNC(=O)C1c2ccccc2C(=O)N1Cc1ccc(C)cc1 (stereo unspecified) | -19.5 | 8.4 | -0.3 | -2.7
Cc1ccc(-n2nc(C)cc2Nc2ncc(Cl)cc2Cl)cc1 | -12.4 | -3.9 | 2.7 | 10.8
